Results of several laboratories.
Each line is one published result; the experiments were not run side by side.
MALT1: Mucosa-associated lymphoid tissue lymphoma translocation protein 1 (MALT1, Homo sapiens, UniProt Q9UDY8)
CDK15: Cyclin-dependent kinase 15 (CDK15, Homo sapiens, UniProt Q96Q40)
WNK1: Serine/threonine-protein kinase WNK1 (WNK1, Homo sapiens, UniProt Q9H4A3)

COc1cc(Cl)c(C(=O)N[C@@H](CN[C@H]2CC[C@@H](N)CC2)Cc2ccc(C#N)cc2)cc1-c1ccc(CN[C@H](C)c2ccc(C)cc2)o1 gave a remaining activity of 107% (Serine/threonine-protein kinase Nek3 (NEK3, Homo sapiens, UniProt P51956); enzyme activity, inhibitor; 1 µM).
For CC(C)[C@H](NC(=O)OCc1ccccc1)C(=O)N[C@@H](CCCN=C(N)N)C(=O)N1CCC[C@H]1C(=O)N[C@@H](CCCN=C(N)N)C(=O)CF, the inhibition was 56% (MALT1; enzyme activity, inhibitor; 10 nM).
With C[C@@H](NC(=O)[C@@H](N)Cc1ccc(O)cc1)C(=O)N[C@@H](Cc1ccccc1)C(=O)NCC(=O)N[C@@H](Cc1ccc(O)cc1)C(=O)N1CCC[C@H]1C(=O)N[C@@H](CCCCN)C(=O)N[C@@H](CSC1CC(=O)N(CCCCCNC(=O)c2ccc(C3=c4cc5c(cc4Oc4cc6c(cc43)C(CS(=O)(=O)[O-])=CC(C)(C)N6C)=[N+](C)C(C)(C)C=C5CS(=O)(=O)O)c(C(=O)O)c2)C1=O)C(N)=O (stereo partly shown) the koff was 0.068 s⁻¹ (Mu-type opioid receptor (Oprm1, Mus musculus, UniProt P42866); binding).
For Fc1cccc(-n2cnc3c(NCc4nc5c(F)c(F)ccc5[nH]4)nc(N4CCOCC4)nc32)c1, the binding vs control was 20% (CDK15; binding, competition with immobilised ligand; 10 µM).
For CN(C)C(=O)COC(=O)Cc1ccc(OC(=O)c2ccc(NC(=N)N)cc2)cc1, the inhibition was 48% (MALT1; enzyme activity, inhibitor; 10 µM).
Nc1ncc(-c2nc(N3CCOCC3)nc(N3CCOCC3)n2)c(C(F)F)n1 has a remaining binding of 57% (WNK1; binding, competition with immobilised ligand; 10 µM).
Cc1nn(C)cc1-c1nc2c(N3CCN(Cc4ccc(Cl)cc4)CC3)c(Cl)cnc2[nH]1 has a remaining binding of 100% (Phosphatidylinositol 4-phosphate 3-kinase C2 domain-containing subunit beta (PIK3C2B, Homo sapiens, UniProt O00750); binding, competition with immobilised ligand; 1 µM).
COc1ncccc1-c1cnn2ccc(N3CCN(C(=O)OC(C)C)CC3)nc12 gave a remaining binding of 74% (WNK1; binding, competition with immobilised ligand; 1 µM).
For O=[N+]([O-])c1cccc2[nH]c(CNc3nc(N4CCOCC4)nc4c3ncn4-c3ccsc3)nc12, the binding vs control was 47% (CDK15; binding, competition with immobilised ligand; 10 µM).
With CCN(CC)CCCC[C@H](NC(=O)[C@H](CC(C)C)NC(=O)[C@H](C)NC(=O)[C@H](Cc1ccccc1)NC(=O)c1ccc(C(C)(C)C)cc1)C(=O)N[C@@H](CO)C(=O)OC the ΔTm was 0 °C (ATPase family AAA domain-containing protein 2B (ATAD2B, Homo sapiens, UniProt Q9ULI0); thermal stability, DSF; 25 µM).
The Emax of CCCCCn1nc(C(=O)N[C@H](C(N)=O)C(C)C)c2ccccc21 is reported as 116% (Cannabinoid receptor 1 (CNR1, Homo sapiens, UniProt P21554); calcium signal, agonist, fluorescence).
CN(CCN1CCC(OC(=O)Nc2ccccc2-c2ccccc2)CC1)C(=O)c1ccc(CN2CCC(C(N)=O)CC2)cc1 has an inhibition of 23% (Endothelin-1 receptor (EDNRA, Homo sapiens, UniProt P25101); ligand displacement, radioligand; 1 µM).
The inhibition of [H]/N=C(/N)c1ccc(NCc2nc3cc(C(=O)N(CCC(=O)O)c4ccccn4)ccc3n2C)cc1 is reported as 16% (Vitamin K-dependent protein C (PROC, Homo sapiens, UniProt P04070); enzyme activity, inhibitor; 0.2 µM).
